pKi: −log10 of the molar value.
Columns and labels:
Rattus norvegicus [1] = assay: Antiinflammatory activity in Sprague-Dawley rat assessed as inhibition carrageenan-induced paw edema at 5 mg/kg, ip pretreated for 15 mins followed by carrageenan challenge measured at 1 hr post carrageenan challenge; conditions: read-out: INH
Rattus norvegicus [2] = assay: Antiinflammatory activity in Sprague-Dawley rat assessed as inhibition carrageenan-induced paw edema at 5 mg/kg, ip pretreated for 15 mins followed by carrageenan challenge measured at 2 hrs post carrageenan challenge; conditions: read-out: INH
Rattus norvegicus [3] = assay: Antiinflammatory activity in Sprague-Dawley rat assessed as inhibition carrageenan-induced paw edema at 5 mg/kg, ip pretreated for 15 mins followed by carrageenan challenge measured at 4 hrs post carrageenan challenge; format: functional
Method in brief: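 Male Sprague-Dawley rats got an IP pretreatment 15 min before a subplantar carrageenan injection. Paw volume was recorded at 1, 2, 4 and 6 h after carrageenan. Percent inhibition of paw edema was calculated against a vehicle-treated group.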

Rattus norvegicus [4] = assay: Antiinflammatory activity in Sprague-Dawley rat assessed as inhibition carrageenan-induced paw edema at 5 mg/kg, ip pretreated for 15 mins followed by carrageenan challenge measured at 6 hrs post carrageenan challenge; format: functional
Method in brief: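 Male Sprague-Dawley rats received peptide IP (30, 10 or 3 mg/kg), or indomethacin IP at 5 mg/kg, 15 min before subplantar carrageenan. Paw volume was followed over time against a vehicle group.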

Rattus norvegicus [5] = assay: Antiinflammatory activity in Sprague-Dawley rat assessed as inhibition carrageenan-induced paw edema at 5 mg/kg, ip pretreated for 30 mins followed by carrageenan challenge measured up to 8 hrs post carrageenan challenge; format: functional
Plasma = assay: Anti-coagulating activity in human plasma assessed as increase in coagulation time at 14 uM by aPTT assay relative to control; format: functional
Coagulation factor XI = Coagulation factor XI (Homo sapiens, UniProt P03951); assay: Inhibition of factor 11a (unknown origin)
Coagulation factor XI, sequence (P03951 19-387 limits assumed): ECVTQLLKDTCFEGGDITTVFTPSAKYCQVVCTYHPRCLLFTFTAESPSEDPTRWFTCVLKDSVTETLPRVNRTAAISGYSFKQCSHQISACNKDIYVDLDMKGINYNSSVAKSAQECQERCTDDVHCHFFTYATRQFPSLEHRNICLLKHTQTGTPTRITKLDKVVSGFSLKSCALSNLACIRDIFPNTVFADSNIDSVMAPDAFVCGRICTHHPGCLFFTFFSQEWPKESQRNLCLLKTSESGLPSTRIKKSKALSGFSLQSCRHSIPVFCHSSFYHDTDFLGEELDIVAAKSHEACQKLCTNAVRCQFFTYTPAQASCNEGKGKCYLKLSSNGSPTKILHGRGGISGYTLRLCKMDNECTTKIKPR
Coagulation factor XI, sequence (P03951 388-625 limits assumed): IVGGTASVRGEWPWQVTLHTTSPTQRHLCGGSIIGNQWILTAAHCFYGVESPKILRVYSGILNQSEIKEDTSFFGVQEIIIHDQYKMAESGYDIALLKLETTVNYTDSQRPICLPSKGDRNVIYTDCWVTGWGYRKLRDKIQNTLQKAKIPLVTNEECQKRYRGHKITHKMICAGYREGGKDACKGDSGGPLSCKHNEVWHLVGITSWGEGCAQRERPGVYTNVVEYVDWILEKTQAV

Q: For `COc1ccc2c(c1)c(CC(=O)O)c(C)n2C(=O)c1ccc(Cl)cc1` [INDOMETHACIN], which inhibition in vivo at 5 mg/kg (Rattus norvegicus [1]) is on record?
A: Its inhibition in vivo at 5 mg/kg is 79%.

Q: And the inhibition in vivo at 5 mg/kg (Rattus norvegicus [2])?
A: The inhibition in vivo at 5 mg/kg was 56%.

Q: What about the inhibition in vivo at 5 mg/kg (Rattus norvegicus [3]) of the same compound?
A: Its inhibition in vivo at 5 mg/kg is 54%.

Q: And the inhibition in vivo at 5 mg/kg (Rattus norvegicus [4])?
A: Its inhibition in vivo at 5 mg/kg is 48%.

Q: What about the inhibition in vivo at 5 mg/kg (Rattus norvegicus [5]) of the same compound?
A: Its inhibition in vivo at 5 mg/kg is 47.2%.

Q: Which results are given for `Cc1cc(Oc2nc(Oc3cccc(C(=N)N)c3)c(F)c(NC(C)CCc3ccccc3)c2F)c(C(=O)O)cc1N(C)C` (configuration not stated)?
A: fold change (FC) (Plasma): 2; pKi (Coagulation factor XI): 6.00
